Measured values as given in ChEMBL document CHEMBL2390917, “Synthesis and biological evaluation of 2-(5-methyl-4-phenyl-2-oxopyrrolidin-1-yl)-acetamide stereoisomers as novel positive allosteric modulators of sigma-1 receptor” (Bioorg Med Chem, 2013).
Active and inactive are the calls of the source. The rule behind the calls is not given here.

What was measured:
[1] = molecular target: Vasopressin V1a receptor (Homo sapiens) (UniProt P37288); test: Binding affinity to human vasopressin V1a receptor at 10 uM by radioligand displacement assay relative to control
[2] = molecular target: Mu-type opioid receptor (Homo sapiens) (UniProt P35372); test: Binding affinity to mu opioid receptor (unknown origin) at 10 uM by radioligand displacement assay relative to control
[3] = molecular target: Adrenergic receptor alpha-1 (Homo sapiens) (UniProt P35348+P25100+P35368); test: Binding affinity to human adrenergic alpha1 receptor at 10 uM by radioligand displacement assay relative to control
Mus musculus [4] = test: Toxicity in ICR mouse assessed as effect on locomotor activity measured moved distance per 4 mins at 10 mg/kg, ip after 120 mins by open field test (reference value: 578 126 cm); assay type: organism-based; set-up: dose 10 mg/kg, route intraperitoneal; details: in vivo
[5] = molecular target: Sigma non-opioid intracellular receptor 1 (Rattus norvegicus) (UniProt Q9R0C9); test: Positive allosteric modulation of Wistar rat sigma 1 receptor assessed as potentiation of PB-28 effect on electrically-stimulated vas deferens contraction at 10 uM preincubated for 10 mins followed by PB-28 addition
[6] = molecular target: Muscarinic acetylcholine receptor M4 (Homo sapiens) (UniProt P08173); test: Binding affinity to human muscarinic M4 receptor at 10 uM by radioligand displacement assay relative to control
[7] = molecular target: Adenosine receptor A1 (Homo sapiens) (UniProt P30542); test: Binding affinity to human adenosine A1 receptor at 10 uM by radioligand displacement assay relative to control
[8] = molecular target: Sigma non-opioid intracellular receptor 1 (Rattus norvegicus) (UniProt Q9R0C9); test: Positive allosteric modulation of Wistar rat sigma 1 receptor assessed as potentiation of PRE-084 effect on electrically-stimulated vas deferens contraction at 10 uM preincubated for 10 mins followed by PRE-084 addition
Procedure, shortened: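 Isolated rat vas deferens, proximal ~15 mm segments, in K-H buffer at 32 °C gassed […], with 1.0 g passive tension and a 60 min adaptation. Field-stimulated at 0.1 Hz, 1 ms, 50 V. Cumulative PRE-084 (1–100 µM) was given, then washout and a 30 min rest. Test compound 10 µM was added for 10 min before cumulative PRE-084. Response is % increase over baseline amplitude; n=6, mean ± SEM, paired t-test.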

Mus musculus [9] = test: Cognitive enhancing effect in ICR mouse assessed as increase in retention latency at 1 mg/kg, ip administered 60 mins prior to testing measured after 24 hrs by passive avoidance test relative to control; assay type: functional; details: route intraperitoneal
[10] = molecular target: Sodium-dependent dopamine transporter (Homo sapiens) (UniProt Q01959); test: Binding affinity to human dopamine transporter at 10 uM by radioligand displacement assay relative to control
[11] = molecular target: Neurotensin receptor type 1 (Homo sapiens) (UniProt P30989); test: Binding affinity to NTS1 receptor (unknown origin) at 10 uM by radioligand displacement assay relative to control
[12] = molecular target: Sigma non-opioid intracellular receptor 1 (Homo sapiens, UniProt Q99720); test: Modulation of sigma 1 receptor (unknown origin) by radioligand displacement assay relative to control
Homo sapiens [13] = species on record: Homo sapiens; test: Binding affinity to PCP receptor (unknown origin) at 10 uM by radioligand displacement assay relative to control
Homo sapiens [14] = species on record: Homo sapiens; test: Binding affinity to peripheral-type BZD receptor (unknown origin) at 10 uM by radioligand displacement assay relative to control
[15] = molecular target: Delta-type opioid receptor (Homo sapiens) (UniProt P41143); test: Binding affinity to delta opioid receptor (unknown origin) at 10 uM by radioligand displacement assay relative to control
Mus musculus [16] = test: Toxicity in ICR mouse assessed as effect on locomotor activity measured moved distance per 4 mins at 1 mg/kg, ip after 120 mins by open field test (reference value: 578 126 cm); assay type: organism-based; set-up: dose 1 mg/kg, route intraperitoneal; details: in vivo
[17] = molecular target: 5-hydroxytryptamine receptor 3A (Homo sapiens) (UniProt P46098); test: Binding affinity to human 5-HT3 receptor at 10 uM by radioligand displacement assay relative to control
[18] = molecular target: Neuromedin-K receptor (Homo sapiens) (UniProt P29371); test: Binding affinity to human NK3 receptor at 10 uM by radioligand displacement assay relative to control
Homo sapiens [19] = species on record: Homo sapiens; test: Binding affinity to bombesin receptor (unknown origin) at 10 uM by radioligand displacement assay relative to control
Mus musculus [20] = test: Antiamnesic activity in ICR mouse scopolamine-induced memory impairment model assessed as increase in retention latency at 5 mg/kg, ip administered 60 mins prior to scopolamine challenge measured after 40 mins by passive avoidance test in presence of sigma-1 receptor anatagonist NE-100; assay type: functional, organism-based; set-up: dose 5 mg/kg
[21] = molecular target: Muscarinic acetylcholine receptor M3 (Homo sapiens) (UniProt P20309); test: Binding affinity to human muscarinic M3 receptor at 10 uM by radioligand displacement assay relative to control
[22] = molecular target: Gastrin/cholecystokinin type B receptor (Homo sapiens) (UniProt P32239); test: Binding affinity to human CCK2 receptor at 10 uM by radioligand displacement assay relative to control
Homo sapiens [23] = species on record: Homo sapiens; test: Binding affinity to human TNFalpha receptor at 10 uM by radioligand displacement assay relative to control
[24] = molecular target: D(1B) dopamine receptor (Homo sapiens) (UniProt P21918); test: Binding affinity to human dopamine D5 receptor at 10 uM by radioligand displacement assay relative to control
[25] = molecular target: Cannabinoid receptor 1 (Homo sapiens) (UniProt P21554); test: Binding affinity to human CB1 receptor at 10 uM by radioligand displacement assay relative to control
Homo sapiens [26] = species on record: Homo sapiens; test: Binding affinity to P2X receptor (unknown origin) at 10 uM by radioligand displacement assay relative to control
Mus musculus [27] = test: Toxicity in ICR mouse assessed as effect on locomotor activity measured moved distance per 4 mins at 10 mg/kg, ip after 30 mins by open field test (reference value: 1124 121 cm); assay type: organism-based; set-up: dose 10 mg/kg, route intraperitoneal; details: in vivo
[28] = molecular target: Nociceptin receptor (Homo sapiens) (UniProt P41146); test: Binding affinity to ORL1 receptor (unknown origin) at 10 uM by radioligand displacement assay relative to control
[29] = molecular target: D(4) dopamine receptor (Homo sapiens) (UniProt P21917); test: Binding affinity to human dopamine D4.4 receptor at 10 uM by radioligand displacement assay relative to control
[30] = molecular target: D(2) dopamine receptor (Homo sapiens) (UniProt P14416); test: Binding affinity to human dopamine D2S receptor at 10 uM by radioligand displacement assay relative to control
[31] = molecular target: Galanin receptor type 2 (Homo sapiens) (UniProt O43603); test: Binding affinity to human GAL2 receptor at 10 uM by radioligand displacement assay relative to control
Mus musculus [32] = test: Toxicity in ICR mouse assessed as effect on locomotor activity measured moved distance per 4 mins at 1 mg/kg, ip after 60 mins by open field test (reference value: 623 136 cm); assay type: organism-based; set-up: dose 1 mg/kg, route intraperitoneal; details: in vivo
Mus musculus [33] = test: Cognitive enhancing effect in ICR mouse assessed as increase in retention latency at 10 mg/kg, ip administered 60 mins prior to testing measured after 24 hrs by passive avoidance test relative to control; assay type: functional; details: route intraperitoneal
[34] = molecular target: C-C chemokine receptor type 1 (Homo sapiens) (UniProt P32246); test: Binding affinity to human CCR1 at 10 uM by radioligand displacement assay relative to control
Chain of C-C chemokine receptor type 1 (Homo sapiens) (P32246 whole entry): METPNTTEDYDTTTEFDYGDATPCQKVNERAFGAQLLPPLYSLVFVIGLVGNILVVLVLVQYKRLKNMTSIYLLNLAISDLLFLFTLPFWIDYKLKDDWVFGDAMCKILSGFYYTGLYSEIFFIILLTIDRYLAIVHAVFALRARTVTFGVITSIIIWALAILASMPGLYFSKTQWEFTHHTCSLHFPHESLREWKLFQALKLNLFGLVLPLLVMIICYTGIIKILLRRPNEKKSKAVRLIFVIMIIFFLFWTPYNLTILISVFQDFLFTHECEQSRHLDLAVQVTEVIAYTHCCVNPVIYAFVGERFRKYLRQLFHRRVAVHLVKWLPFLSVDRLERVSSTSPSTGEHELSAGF

Chain of Sigma non-opioid intracellular receptor 1 (Rattus norvegicus) (Q9R0C9 whole entry): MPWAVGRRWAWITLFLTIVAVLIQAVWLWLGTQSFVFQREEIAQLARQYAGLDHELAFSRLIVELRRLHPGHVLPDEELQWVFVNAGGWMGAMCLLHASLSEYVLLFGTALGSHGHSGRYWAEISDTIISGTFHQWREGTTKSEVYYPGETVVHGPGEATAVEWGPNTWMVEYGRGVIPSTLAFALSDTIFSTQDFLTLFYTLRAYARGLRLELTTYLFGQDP
Chain of Muscarinic acetylcholine receptor M3 (Homo sapiens) (P20309 whole entry, looked up): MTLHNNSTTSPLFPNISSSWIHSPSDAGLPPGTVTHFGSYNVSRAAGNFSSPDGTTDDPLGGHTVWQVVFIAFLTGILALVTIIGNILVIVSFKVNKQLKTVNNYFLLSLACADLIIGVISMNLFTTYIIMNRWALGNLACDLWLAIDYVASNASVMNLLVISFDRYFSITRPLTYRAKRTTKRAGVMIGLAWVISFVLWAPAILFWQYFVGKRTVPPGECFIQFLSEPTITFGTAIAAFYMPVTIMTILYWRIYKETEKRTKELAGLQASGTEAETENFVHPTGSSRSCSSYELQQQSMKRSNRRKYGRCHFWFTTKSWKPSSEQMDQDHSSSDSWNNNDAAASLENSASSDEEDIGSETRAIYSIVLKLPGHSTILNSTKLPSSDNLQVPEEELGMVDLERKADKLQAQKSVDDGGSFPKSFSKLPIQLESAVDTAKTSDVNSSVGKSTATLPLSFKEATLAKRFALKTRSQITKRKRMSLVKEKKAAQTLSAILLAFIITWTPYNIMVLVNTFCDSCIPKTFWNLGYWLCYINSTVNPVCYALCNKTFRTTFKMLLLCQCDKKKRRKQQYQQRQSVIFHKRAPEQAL
Chain of Neurotensin receptor type 1 (Homo sapiens) (P30989 whole entry): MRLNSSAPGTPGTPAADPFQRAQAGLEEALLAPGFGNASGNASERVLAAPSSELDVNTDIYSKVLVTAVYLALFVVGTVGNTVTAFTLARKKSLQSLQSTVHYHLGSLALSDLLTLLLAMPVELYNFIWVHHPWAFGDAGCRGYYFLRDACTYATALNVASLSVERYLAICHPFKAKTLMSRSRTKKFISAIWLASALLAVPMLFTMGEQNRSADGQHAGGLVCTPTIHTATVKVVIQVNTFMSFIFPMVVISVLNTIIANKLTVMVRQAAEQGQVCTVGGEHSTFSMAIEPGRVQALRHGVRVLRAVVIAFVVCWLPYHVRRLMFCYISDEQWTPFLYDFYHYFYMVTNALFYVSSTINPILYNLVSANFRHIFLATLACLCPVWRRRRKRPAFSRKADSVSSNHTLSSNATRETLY
Chain of Neuromedin-K receptor (Homo sapiens) (P29371 whole entry): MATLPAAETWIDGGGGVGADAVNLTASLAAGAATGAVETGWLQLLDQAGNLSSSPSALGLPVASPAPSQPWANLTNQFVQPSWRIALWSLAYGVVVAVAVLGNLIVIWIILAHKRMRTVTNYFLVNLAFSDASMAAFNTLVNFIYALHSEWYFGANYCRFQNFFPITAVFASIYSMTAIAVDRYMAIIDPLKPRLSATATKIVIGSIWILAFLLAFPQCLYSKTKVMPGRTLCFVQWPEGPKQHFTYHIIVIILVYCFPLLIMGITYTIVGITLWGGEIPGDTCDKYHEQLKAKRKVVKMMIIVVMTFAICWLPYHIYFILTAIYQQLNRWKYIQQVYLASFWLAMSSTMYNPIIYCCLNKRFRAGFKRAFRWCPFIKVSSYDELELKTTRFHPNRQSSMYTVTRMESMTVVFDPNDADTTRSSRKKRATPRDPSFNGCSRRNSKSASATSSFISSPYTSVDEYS
Chain of Muscarinic acetylcholine receptor M4 (Homo sapiens) (P08173 whole entry): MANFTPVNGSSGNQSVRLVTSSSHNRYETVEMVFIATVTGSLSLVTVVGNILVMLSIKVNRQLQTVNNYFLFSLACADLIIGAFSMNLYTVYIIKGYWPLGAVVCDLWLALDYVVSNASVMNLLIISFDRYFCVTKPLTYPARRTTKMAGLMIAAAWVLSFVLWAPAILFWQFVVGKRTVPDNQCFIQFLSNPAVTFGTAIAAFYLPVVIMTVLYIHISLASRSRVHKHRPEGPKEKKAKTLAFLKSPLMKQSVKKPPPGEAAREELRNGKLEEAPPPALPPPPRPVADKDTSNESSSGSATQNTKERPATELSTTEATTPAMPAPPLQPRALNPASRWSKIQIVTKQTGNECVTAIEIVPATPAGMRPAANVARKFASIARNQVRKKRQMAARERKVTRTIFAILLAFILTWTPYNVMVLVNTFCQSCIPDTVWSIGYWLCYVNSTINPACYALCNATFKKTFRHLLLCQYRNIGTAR
Chain of D(4) dopamine receptor (Homo sapiens) (P21917 whole entry): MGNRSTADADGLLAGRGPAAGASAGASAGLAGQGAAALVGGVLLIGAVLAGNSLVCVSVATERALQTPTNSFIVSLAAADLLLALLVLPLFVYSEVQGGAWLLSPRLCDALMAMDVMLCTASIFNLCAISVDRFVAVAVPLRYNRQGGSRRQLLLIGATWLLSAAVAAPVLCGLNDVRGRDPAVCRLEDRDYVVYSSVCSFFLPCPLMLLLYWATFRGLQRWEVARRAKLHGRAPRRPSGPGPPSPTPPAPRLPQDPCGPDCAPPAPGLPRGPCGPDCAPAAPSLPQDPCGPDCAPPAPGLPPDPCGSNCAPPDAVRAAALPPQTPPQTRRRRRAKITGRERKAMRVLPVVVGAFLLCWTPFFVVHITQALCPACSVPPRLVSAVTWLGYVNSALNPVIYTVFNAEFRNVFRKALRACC
Chain of Sodium-dependent dopamine transporter (Homo sapiens) (Q01959 whole entry): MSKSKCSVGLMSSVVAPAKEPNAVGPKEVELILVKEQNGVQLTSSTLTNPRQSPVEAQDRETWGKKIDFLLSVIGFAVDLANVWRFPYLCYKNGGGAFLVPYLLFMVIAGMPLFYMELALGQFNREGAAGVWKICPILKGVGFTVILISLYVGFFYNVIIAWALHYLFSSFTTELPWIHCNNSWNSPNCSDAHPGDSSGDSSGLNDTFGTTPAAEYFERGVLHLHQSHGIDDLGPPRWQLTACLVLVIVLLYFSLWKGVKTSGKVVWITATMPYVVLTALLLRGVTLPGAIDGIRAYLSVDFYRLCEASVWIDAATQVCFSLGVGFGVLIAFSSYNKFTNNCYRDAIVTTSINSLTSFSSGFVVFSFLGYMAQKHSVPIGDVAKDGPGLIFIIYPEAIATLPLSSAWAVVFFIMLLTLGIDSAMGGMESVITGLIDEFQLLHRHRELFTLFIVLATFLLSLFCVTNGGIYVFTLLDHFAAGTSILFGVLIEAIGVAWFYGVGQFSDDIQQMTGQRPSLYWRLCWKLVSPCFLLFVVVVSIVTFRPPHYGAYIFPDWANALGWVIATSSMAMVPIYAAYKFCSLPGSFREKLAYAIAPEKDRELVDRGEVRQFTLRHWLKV
Chain of D(1B) dopamine receptor (Homo sapiens) (P21918 whole entry): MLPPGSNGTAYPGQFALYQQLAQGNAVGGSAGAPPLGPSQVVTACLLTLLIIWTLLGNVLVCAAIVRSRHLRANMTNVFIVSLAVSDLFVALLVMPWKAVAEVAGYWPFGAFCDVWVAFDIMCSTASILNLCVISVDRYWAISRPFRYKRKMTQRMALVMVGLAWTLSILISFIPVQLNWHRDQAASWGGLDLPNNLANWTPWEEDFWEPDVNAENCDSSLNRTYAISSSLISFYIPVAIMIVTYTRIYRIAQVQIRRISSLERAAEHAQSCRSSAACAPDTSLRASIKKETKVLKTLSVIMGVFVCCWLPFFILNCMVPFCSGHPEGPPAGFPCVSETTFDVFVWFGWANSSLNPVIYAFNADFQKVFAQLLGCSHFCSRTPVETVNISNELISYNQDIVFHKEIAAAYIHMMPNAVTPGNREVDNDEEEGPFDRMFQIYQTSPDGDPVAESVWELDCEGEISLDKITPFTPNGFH
Chain of Adenosine receptor A1 (Homo sapiens) (P30542 whole entry): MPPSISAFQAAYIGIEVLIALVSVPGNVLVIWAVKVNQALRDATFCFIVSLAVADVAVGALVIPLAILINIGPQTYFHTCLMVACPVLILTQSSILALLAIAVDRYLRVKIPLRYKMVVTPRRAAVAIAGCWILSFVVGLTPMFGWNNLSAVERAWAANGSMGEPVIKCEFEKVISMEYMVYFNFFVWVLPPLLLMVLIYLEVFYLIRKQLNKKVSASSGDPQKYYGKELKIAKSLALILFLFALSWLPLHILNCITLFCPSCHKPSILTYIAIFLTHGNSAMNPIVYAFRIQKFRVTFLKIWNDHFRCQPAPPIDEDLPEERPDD
Chain of Nociceptin receptor (Homo sapiens) (P41146 whole entry): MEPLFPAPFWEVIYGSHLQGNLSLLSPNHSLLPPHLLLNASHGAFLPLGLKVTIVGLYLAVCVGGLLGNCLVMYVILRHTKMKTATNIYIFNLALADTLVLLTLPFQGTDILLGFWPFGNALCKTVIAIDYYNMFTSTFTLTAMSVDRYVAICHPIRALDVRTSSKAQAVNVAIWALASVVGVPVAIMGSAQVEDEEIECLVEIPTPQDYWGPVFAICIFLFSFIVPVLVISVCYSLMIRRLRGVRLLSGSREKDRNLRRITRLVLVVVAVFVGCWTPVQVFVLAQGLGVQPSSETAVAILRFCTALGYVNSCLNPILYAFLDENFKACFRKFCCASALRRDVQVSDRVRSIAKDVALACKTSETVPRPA

Structure (SMILES): C[C@H]1[C@@H](c2ccccc2)CC(=O)N1CC(N)=O
- inhibition [1]: 2%
- inhibition [2]: -7%
- inhibition [3]: -5%
- Activity (Mus musculus [4]): 472 cm
- Activity [5]: inactive
- inhibition [6]: -3%
- inhibition [7]: 2%
- Activity [8]: Active
- Activity (Mus musculus [9]): 194%
- inhibition [10]: 4%
- inhibition [11]: -3%
- Activity [12]: > 20%
- inhibition (Homo sapiens [13]): 6%
- inhibition (Homo sapiens [14]): 3%
- inhibition [15]: -4%
- Activity (Mus musculus [16]): 688 cm
- inhibition [17]: -1%
- inhibition [18]: -7%
- inhibition (Homo sapiens [19]): -5%
- Activity (Mus musculus [20]): inactive
- inhibition [21]: -7%
- inhibition [22]: 8%
- inhibition (Homo sapiens [23]): -3%
- inhibition [24]: -3%
- inhibition [25]: -3%
- inhibition (Homo sapiens [26]): 6%
- Activity (Mus musculus [27]): 1026 cm
- inhibition [28]: 4%
- inhibition [29]: -3%
- inhibition [30]: 5%
- inhibition [31]: -4%
- Activity (Mus musculus [32]): 871 cm
- Activity (Mus musculus [33]): 211%
- inhibition [34]: -5%
